Measurements taken from article PMC2949545 (Environment international, 2010).
Where “and” joins values, the source holds several entries; their conditions need not be identical. Equal entries are not always repeated. Where two headings read alike, the source gives them in different places.

Experiments:
Sprague Dawley rat = conditions: female Sprague Dawley rats; ref http://ntp.niehs.nih.gov/; cited from earlier work
F344 BigBlue rats [1] = assay: Histological analysis of spleen, lung and liver; assay type: in vivo; conditions: animal 1 – 4
In short: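 In both genders, frozen tissue sampled at PND75 sacrifice (4 weekly i.p. doses, 4 rats/group) was cut into four-micron sections. Sections were stained with hematoxylin/eosin and examined by light microscopy for histological anomalies in each animal.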

liver mRNA = assay: Gene expression analysis of female liver RNA; assay type: in vivo, F344 BigBlue rats; conditions: for number of unique genes significantly changed: p < 0.0001 and fold change > 5 versus corn oil control, pooled RNA
F344 BigBlue rats [2] = assay: Organ weights normalized to body weight; assay type: in vivo; conditions: for impact on liver, lung and spleen weights: versus corn oil controls
In short: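 Rats of both genders, 4/group, were given 4 weekly i.p. doses in corn oil and killed on PND75 by CO2 then cervical dislocation. Liver and other organs were excised and weighed, and weights were expressed as g per 100 g body weight. ANOVA used treatment, gender and their interaction.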

LacI = conditions: ref Lehmann et al. 2007, cited from earlier work; for frameshift mutations, % of mutations: male livers, control 19%
[3] = Body weight gain during the study period; assay type: in vivo, F344 BigBlue rats; conditions: for effect on weight gain compared to control: either gender; for reduction of weight gain during the treatment period: versus control
LacI gene [4] = assay: BigBlue lacI mutant and mutation frequency analysis, female liver; assay type: in vivo, F344 BigBlue rats; conditions: for Mutants per 10^6 plaques (mutant frequency): 4 weekly i.p. injections, sacrifice PND75; for Mutation Frequency (MF) ± SE (corrected) / Number of Mutations (corrected): after sequencing; for Number of Mutations (corrected): duplicates and non-mutants excluded
In short: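 Female F344 BigBlue rats (lacI transgene), 4/group, got i.p. test compound, positive control or corn oil (5 ml/kg) weekly on PND 37, 44, 51, 58 and were killed on PND75. Genomic DNA from 50 mg central liver was lambda-packaged, infected into E. coli and plated in X-gal top agar overnight. Blue plaques were counted, with >100,000 pfu/animal. Mutant frequency = blue plaques/pfu, per 10^6 ± SE.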

[5] = ref Espandiari et al. 2004; cited from earlier work
LacI gene [6] = assay: LacI gene sequencing, type of mutations; assay type: in vivo, F344 BigBlue rats; conditions: female liver; for Deletions, distinct mutations / Insertions, distinct mutations / Transitions, distinct mutations / Transversions, distinct mutations: number; for frameshift mutations (deletions and insertions), % of all mutations: solvent controls 18%
F344 BigBlue rats [7] = conditions: Male; animal 1 – 4; previously reported; ref Lehmann et al. 2007; Maddox et al. 2008; cited from earlier work
[8] = ref Li et al. 1997; cited from earlier work
[9] = versus corn oil control, up-regulated

Clc1ccc(-c2cc(Cl)c(Cl)c(Cl)c2)cc1Cl [PCB 126, 3,3′,4,4′,5-pentachlorobiphenyl]
carcinogenicity in chronic carcinogenicity studies (Sprague Dawley rat): clear evidence

Oc1ccc(-c2ccc(Cl)cc2)cc1 [4′-OH-PCB3]
Organ Pathology, LIVER (F344 BigBlue rats [1]; Female): rare acidophilic bodies, but 3 of 4 animals had patchy hepatocellular necrosis and chronic inflammation and 1: Rare acidophilic bodies with patchy hepatocellular necrosis and chronic inflammation. 2 + 3: Rare acidophilic bodies with patchy hepatocellular necrosis and chronic inflammation. 4: Scattered acidophilic bodies with dilated sinusoids.
Organ Pathology, LUNG (F344 BigBlue rats [1]; Female): 1: Minimal acute inflammation 2: Almost normal with focal perivascular lymphocytes. 3: No abnormality. 4: Patchy bronchopneumonia with early ARDS. Perivascular lymphocytes increased
Organ Pathology, SPLEEN (F344 BigBlue rats [1]; Female): 1 – 4: Reduced mantle
Organ Pathology, SPLEEN (F344 BigBlue rats [1]; Male): 1: No abnormality 2 + 3: Reduced mantle with focally increased neutrophils. 4: Reduced mantle with focally increased neutrophils with red pulp congestion.
number of unique genes significantly changed (liver mRNA): 157
cul1 (cullin 1) expression change (liver mRNA; versus corn oil control, down): 36.3 fold
ei24 (etoposide induced 2.4 mRNA) expression change (liver mRNA; versus corn oil control, down): 28.1 fold
cyp2b2 expression change (liver mRNA; versus corn oil control, down-regulated): ~19 fold
aqp2 (aquaporin 2) expression change (liver mRNA; versus corn oil control, up): 6.6 fold
bnip3l (BCL2/adenovirus E1B interacting protein 3-like) expression change (liver mRNA; versus corn oil control, up): 5.8 fold
kdr (kinase insert domain protein receptor) expression change (liver mRNA; versus corn oil control, up): 6.4 fold
sh3glb1 (SH3-domain GRB2-like endophilin B1) expression change (liver mRNA; versus corn oil control, up): 6.3 fold
stat1 (signal transducer and activator of transcription 1) expression change (liver mRNA; versus corn oil control, up): 10.6 fold
syvn1 (synovial apoptosis inhibitor 1) expression change (liver mRNA; versus corn oil control, up): 26.7 fold
Cyp2j4 expression change (liver mRNA; [9]): 8.8 fold
sult1b1 (sulfotransforase 1b1) expression change (liver mRNA; [9]): ~7 fold
impact on liver, lung and spleen weights (F344 BigBlue rats [2]): no statistically significant impact
frameshift mutations, % of mutations (LacI): 22%
Weight Gain (average ± StDev) ([3]; Female, control 80.7 ± 7.42): 85.3 ± 4.13 gram
Weight Gain (average ± StDev) ([3]; Male, control 159.7 ± 7.63): 129.6 ± 17.50 gram
effect on weight gain compared to control [3]: Neither PCB3 nor 4′-OH-PCB3 had a significant effect on weight gain in either gender
significance of the increase in mutation frequency compared to control (LacI gene [4]): neither PCB3 (p=0.429) nor 4′-OH-PCB3 (p=0.581) increased the mutation frequency significantly
Mutants per 10^6 plaques (mutant frequency) (LacI gene [4]): 27.3 per 10^6 plaques
Mutation Frequency (MF) ± SE (corrected) (LacI gene [4]): 27.2 ± 6.6 per 10^6 pfu
Number of Mutations (corrected) (LacI gene [4]): 19
result in the modified Solt-Farber Initiation Protocol [5]: positive
Deletions, % of total (LacI gene [6]): 12%
Insertions, % of total (LacI gene [6]): 24%
Transitions, % of total (LacI gene [6]): 35%
Transversions, % of total (LacI gene [6]): 29%
Deletions, distinct mutations (LacI gene [6]): 2
Insertions, distinct mutations (LacI gene [6]): 4
Transitions, distinct mutations (LacI gene [6]): 6
Transversions, distinct mutations (LacI gene [6]): 5
frameshift mutations (deletions and insertions), % of all mutations (LacI gene [6]): 36%
Organ Pathology, LIVER (F344 BigBlue rats [7]): all four male 4′-OH-PCB3 livers showed dilated sinosoids and 1: dilated sinusoids, rare acidophil body. No obvious inflammation. 2, 3, and 4: dilated sinusoids,. Focal lymphocyte cluster with rare acidophil body. Minimal portal tract inflammation.
Organ Pathology, LUNG (F344 BigBlue rats [7]): 1 + 2: No abnormality. 3 + 4: Minimal perivascular lymphocytes.

Clc1ccc(-c2cc(Cl)c(Cl)cc2Cl)cc1Cl [PCB 118, 2,3′,4,4′,5-pentachloro-biphenyl]
carcinogenicity in chronic carcinogenicity studies (Sprague Dawley rat): clear evidence

Clc1ccc(-c2ccccc2)cc1 [PCB3, 4-chlorobiphenyl]
Organ Pathology, LIVER (F344 BigBlue rats [1]; Female): all female PCB3 livers had acidophilic bodies and two animals also showed patchy hepatocellular necrosis and 1 + 2: Scattered acidophilic bodies 3: Centrilobular acidophilic bodies and patchy hepatocellular necrosis. 4: Centrilobular acidophilic bodies and patchy hepatocellular necrosis.
Organ Pathology, LUNG (F344 BigBlue rats [1]; Female): 1: Focal acute inflammation 2: Minimal acute inflammation with areas of atelectasis 3: Minimal acute inflammation 4: Patchy bronchopneumonia with early ARDS. Perivascular lymphocytes increased.
Organ Pathology, SPLEEN (F344 BigBlue rats [1]; Female): No abnormality
Organ Pathology, SPLEEN (F344 BigBlue rats [1]; Male): No abnormality
number of unique genes significantly changed (liver mRNA): 86
CYP mRNA in the liver (liver mRNA; versus corn oil control): No CYP mRNA increase
Jun expression change (liver mRNA; versus corn oil control, up): 55.9 fold
avpr1a (arginine vasopressin receptor 1A) expression change (liver mRNA; versus corn oil control, up): 7.3 fold
cfdp1 (craniofacial development protein 1) expression change (liver mRNA; versus corn oil control, up): 6.2 fold
cps1 (carbamoyl-phosphate synthetase 1) expression change (liver mRNA; versus corn oil control, up): 6.7 fold
hmox1 (heme oxygenase 1) expression change (liver mRNA; versus corn oil control, up): 5.8 fold
kdr (kinase insert domain protein receptor) expression change (liver mRNA; versus corn oil control, up): 5.5 fold
lrrc59 (leucine rich repeat containing 59) expression change (liver mRNA; versus corn oil control, up): 33.1 fold
mbd2 (Methyl-CpG-binding protein) expression change (liver mRNA; versus corn oil control, up): 6.9 fold
mrpl23 (mitochondrial ribosomal protein L23) expression change (liver mRNA; versus corn oil control, up): 223.3 fold
sult1b1 (sulfotransforase 1b1) expression change (liver mRNA; [9]): ~7 fold
impact on liver, lung and spleen weights (F344 BigBlue rats [2]): no statistically significant impact
Weight Gain (average ± StDev) ([3]; Female, control 80.7 ± 7.42): 79.6 ± 4.51 gram
Weight Gain (average ± StDev) ([3]; Male, control 159.7 ± 7.63): 146.1 ± 7.99 gram
effect on weight gain compared to control [3]: Neither PCB3 nor 4′-OH-PCB3 had a significant effect on weight gain in either gender
significance of the increase in mutation frequency compared to control (LacI gene [4]): neither PCB3 (p=0.429) nor 4′-OH-PCB3 (p=0.581) increased the mutation frequency significantly
Mutants per 10^6 plaques (mutant frequency) (LacI gene [4]): 30.3 per 10^6 plaques
Mutation Frequency (MF) ± SE (corrected) (LacI gene [4]): 30.3 ± 17.9 per 10^6 pfu
Number of Mutations (corrected) (LacI gene [4]): 15
Deletions, % of total (LacI gene [6]): 7%
Insertions, % of total (LacI gene [6]): 20%
Total Mutations (LacI gene [6]): 15
Transitions, % of total (LacI gene [6]): 53%
Transversions, % of total (LacI gene [6]): 20%
Deletions, distinct mutations (LacI gene [6]): 1
Insertions, distinct mutations (LacI gene [6]): 3
Transitions, distinct mutations (LacI gene [6]): 8
Transversions, distinct mutations (LacI gene [6]): 3

Cc1ccc2cc3c(ccc4ccccc43)c3c2c1CC3 [3-MC, 3-Methylcholanthrene, reference compound]
Organ Pathology, LIVER (F344 BigBlue rats [1]; Female): only scattered foci of necrosis, prominent Kupffer cells and focal perilobular lymphocytes in two of the four animals
Organ Pathology, LUNG (F344 BigBlue rats [1]; Female): 1: Bronchopneumonia with what looks like early ARDS. Pulmonary edema 2: Bronchopneumonia with what looks like early ARDS more so than #1. Pulmonary edema. 3: Focal acute inflammation with increased intra-alveolar macrophages 4: No abnormality.
Organ Pathology, SPLEEN (F344 BigBlue rats [1]; Female): No abnormality
Organ Pathology, SPLEEN (F344 BigBlue rats [1]; Male): No abnormality
number of unique genes significantly changed (liver mRNA): Seventyfive
calca (calcitonin/calcitonin-related polypeptide a) expression (liver mRNA; versus corn oil control): up regulated
csda (cold shock domain protein A) expression (liver mRNA; versus corn oil control): up regulated
trib3 (tribbles homolog 3) expression (liver mRNA; versus corn oil control): up regulated
CYP1A2 gene expression increase (liver mRNA; versus corn oil control, up): 58 fold
UGT1A2 gene expression increase (liver mRNA; versus corn oil control, up): 13 fold
akr7a3 (aldo-keto reductases 7a3) expression change (liver mRNA; versus corn oil control, up): 16 fold
bcl10 (B-cell CLL/lymphoma 10) expression change (liver mRNA; versus corn oil control, up): 16.3 fold
ephx1 (epoxide hydrolase 1) expression change (liver mRNA; versus corn oil control, up): 9.9 fold
gdnf (glial cell derived neurotrophic factor) expression change (liver mRNA; versus corn oil control, up): 6.0 fold
glrx1 (glutaredoxin 1) expression change (liver mRNA; versus corn oil control, up): 10.2 fold
hmox1 (heme oxygenase 1) expression change (liver mRNA; versus corn oil control, up): 16.3 fold
mgst2 (microsomal glutathione S-transferase 2) expression change (liver mRNA; versus corn oil control, up): 7.9 fold
ptgs1 (prostaglandin-endoperoxide synthase 1) expression change (liver mRNA; versus corn oil control, up): 27.8 fold
smarcb1 expression change (liver mRNA; versus corn oil control, up): 8.5 fold
increase in liver mass compared to corn oil controls (F344 BigBlue rats [2]; female rats): over 30%
increase in lung mass compared to corn oil controls (F344 BigBlue rats [2]; female rats): over 30%
increase in spleen mass compared to corn oil controls (F344 BigBlue rats [2]; female rats): over 30%
liver weight relative to body weight compared to corn oil treated rats (F344 BigBlue rats [2]; female rats): nearly doubled in weight per grams of body weight
relative lung weight (F344 BigBlue rats [2]; female rats): more than doubling of the relative lung weight
spleen, thymus and adrenal gland weights relative to controls (F344 BigBlue rats [2]; females): increased spleen weights and decreased the thymus and adrenal gland weights
frameshift mutations, % of mutations (LacI): 27%
increase in mutation frequency (LacI; male rodents, liver): about 5 fold
Weight Gain (average ± StDev) ([3]; Female, control 80.7 ± 7.42): 61.8 ± 7.78 ^# gram
Weight Gain (average ± StDev) ([3]; Male, control 159.7 ± 7.63): 90.4 ± 25.6 gram
reduction of weight gain during the treatment period ([3]; females): 23%
reduction of weight gain during the treatment period ([3]; males): 43%
significance of the increase in mutation frequency compared to control (LacI gene [4]): failed marginally to reach statistical significance
Mutants per 10^6 plaques (mutant frequency) (LacI gene [4]): 48.4 per 10^6 plaques
Mutation Frequency (MF) ± SE (corrected) (LacI gene [4]): 43.5 per 10^6 pfu and 43.5 ± 14.8 per 10^6 pfu
Number of Mutations (corrected) (LacI gene [4]): 28
persistence in the liver [8]: 2 weeks
Deletions, % of total (LacI gene [6]): 18%
Insertions, % of total (LacI gene [6]): 14%
Total Mutations (LacI gene [6]): 28
Transitions, % of total (LacI gene [6]): 32%
Transversions, % of total (LacI gene [6]): 36%
frameshift mutations (deletions and insertions) observed, number (LacI gene [6]; expected 5 from solvent control proportions): 9
Deletions, distinct mutations (LacI gene [6]): 5
Insertions, distinct mutations (LacI gene [6]): 4
Transitions, distinct mutations (LacI gene [6]): 9
Transversions, distinct mutations (LacI gene [6]): 10
frameshift mutations (deletions and insertions), % of all mutations (LacI gene [6]): 32%
Organ Pathology, LIVER (F344 BigBlue rats [7]): centrilobular necrosis, in some cases severe, was the dominat finding
Organ Pathology, LUNG (F344 BigBlue rats [7]): 1: No abnormality 2 + 3: Focal perivascular lymphocytes. 4: Focal perivascular lymphocytes with increased intra-alveolar macrophages.
